According to ChEMBL document CHEMBL1157968, “Chemical and cytotoxic constituents from the leaves of Cinnamomum kotoense” (2006):

Assays:
Format in all cases: functional
[1] = test system: HeLa; assay: Cell cycle arrest in human HeLa cells pretreated with 10 uM Dexamethasone for 1 hr assessed as G2/M phase accumulation at 100 uM after 24 hrs by FACS
Outline: (§1)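 HeLa cells pretreated for 1 h with the listed agent (10 mM GSH ethyl ester, 10 µM dexamethasone, 10 µM pifithrin, 100 µM Boc-Asp(OMe)-fmk or 5 µM cyclosporin A), then given 100 µM compound for 24 h. Cells fixed in PBS-MeOH, stained with PI/RNase and analysed by flow cytometry for DNA content. At least three experiments, one representative shown.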

[2] = test system: HeLa; assay: Cell cycle arrest in human HeLa cells assessed as G1 phase accumulation at 25 uM after 24 hrs by FACS
Outline: (§2)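 HeLa cells seeded 5 × 10^5 per dish 48 h ahead in DMEM with 10% FCS, then exposed to compound for 24 h (DMSO 0.1% final). Adherent and floating cells pooled, fixed in PBS-MeOH (1:2) at 4 °C for at least 18 h, and stained with PI (50 µg/mL) plus RNase A for 30 min at room temperature. Flow cytometry at 488 nm excitation, doublets gated out; phase percentages taken from DNA histograms.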

[3] = test system: HeLa; assay: Cell cycle arrest in human HeLa cells assessed as S phase accumulation at 25 uM after 24 hrs by FACS; outline: as §2
[4] = test system: HeLa; assay: Cell cycle arrest in human HeLa cells assessed as G1 phase accumulation at 50 uM after 24 hrs by FACS; outline: as §2
[5] = test system: HeLa; assay: Cell cycle arrest in human HeLa cells assessed as G1 phase accumulation at 100 uM after 24 hrs by FACS; outline: as §2
[6] = test system: HeLa; assay: Induction of apoptosis in human HeLa cells assessed as increase in intracellular hydrogen peroxide level at 100 uM after 1 hr by FACS relative to untreated control
Outline: (§3)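 HeLa cells at 80% confluence were refed and exposed to 100 µM for 1, 3 or 24 h. They were loaded with 10 µM DCFH-DA for 30 min in the dark, trypsinized and resuspended in PBS. DCF fluorescence was measured by flow cytometry and expressed as fold versus untreated cells. At least three experiments.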

[7] = test system: HeLa; assay: Induction of apoptosis in human HeLa cells assessed as increase in intracellular hydrogen peroxide level at 100 uM after 3 hrs by FACS relative to untreated control; outline: as §3
[8] = test system: HeLa; assay: Induction of apoptosis in human HeLa cells assessed as increase in intracellular nitric oxide level at 100 uM after 3 hrs by FACS relative to untreated control
Outline: (§4)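 HeLa cells at 80% confluence were exposed to 100 µM for 1, 3 or 24 h and then stained with 1 µM DAF-2 for 10 min in the dark. After trypsinization, DAF-2 fluorescence was measured by flow cytometry and taken as fold versus untreated cells. At least three experiments.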

[9] = test system: HeLa; assay: Induction of apoptosis in human HeLa cells assessed as increase in intracellular nitric oxide level at 100 uM after 24 hrs by FACS relative to untreated control; outline: as §4
[10] = test system: HeLa; assay: Induction of apoptosis in human HeLa cells assessed as increase in intracellular glutathione-depleted cell population at 50 uM after 24 hrs by FACS
Outline: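 HeLa cells at 80% confluence got fresh medium and were exposed for 24 h. Adherent and floating cells were pooled, adjusted to (1-2) × 10^6/mL and stained with 25 µM CMF-DA for 30 min at 37 °C. After washing, flow cytometry scored the percentage of GSH-negative cells. At least three experiments.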

[11] = test system: HeLa; assay: Induction of apoptosis in human HeLa cells assessed as number of cells with decreased mitochondrial membrane potential at 100 uM after 3 hrs by measuring rhodamine 123 fluorescence intensity; set-up: scale not given: the % may be the effect or the level left
Outline: (§5)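 Cells in DMEM/10% FCS, medium renewed at 80% confluence, then 100 µM agent (0.1% DMSO final) for 1–24 h. Stained with 5 µM rhodamine 123 for 30 min in the dark, washed, trypsinized and resuspended in PBS; flow cytometry, percentage of cells with weak rhodamine 123 staining (reduced ΔΨm); at least three experiments, representative shown.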

[12] = test system: HeLa; assay: Induction of apoptosis in human HeLa cells assessed as number of cells with decreased mitochondrial membrane potential at 100 uM after 24 hrs by measuring rhodamine 123 fluorescence intensity; set-up: scale not given: the % may be the effect or the level left; outline: as §5
[13] = test system: HeLa; assay: Induction of apoptosis in human HeLa cells assessed as increase caspase 3/7 activities at 100 uM after 9 hrs by FACS relative to control
Outline: (§6)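 After 3–24 h exposure at 100 µM, HeLa cells were trypsinized. 1 × 10^6 cells in DMEM were mixed 1:1 with Z-DEVD-R110 substrate reagent and incubated 1 h at 37 °C, then washed. Released R110 read per cell by flow cytometry (ex 488/em 520 nm) and expressed as fold over untreated cells. At least three runs.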

[14] = test system: HeLa; assay: Induction of apoptosis in human HeLa cells assessed as increase caspase 3/7 activities at 100 uM after 24 hrs by FACS relative to control; outline: as §6
[15] = test system: HeLa; assay: Induction of apoptosis in human HeLa cells assessed as increase p53 expression at 100 uM after 3 hrs by FACS
Outline: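 HeLa seeded at 5 × 10^5 cells/dish 48 h before, in DMEM with 10% FCS; medium renewed at 60% confluence, then 100 µM agent (0.1% DMSO final) for 0–24 h. Pooled floating and adherent cells fixed in 1% paraformaldehyde (15 min, 4 °C), permeabilized in 70% EtOH (30 min, 4 °C), then FITC-conjugated mouse anti-p53 mAb (1 h, 37 °C), PI/RNase counterstain; flow cytometry, % p53-positive cells; ≥3 experiments.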

[16] = test system: HeLa; assay: Induction of apoptosis in human HeLa cells at 100 uM after 24 hrs by TUNEL assay
Outline: (§7)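 HeLa in DMEM/10% FCS, untreated or pretreated 1 h with listed inhibitor, then 100 µM agent (0.1% DMSO final) for 24 h. Pooled cells fixed in 1% paraformaldehyde (30 min, 4 °C), 70% EtOH (30 min, −20 °C); strand breaks labelled with TdT/fluorescein-BrdUTP (1 h, 37 °C), PI/RNase counterstain; flow cytometry, % apoptotic cells; ≥3 experiments.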

[17] = test system: HeLa; assay: Induction of apoptosis in human HeLa cells pretreated with 100 uM Boc-Asp(OMe)-fmk for 1 hr at 100 uM after 24 hrs by TUNEL assay; outline: as §7
[18] = test system: HeLa; assay: Induction of apoptosis in human HeLa cells pretreated with 5 uM cyclosporin A for 1 hr at 100 uM after 24 hrs by TUNEL assay; outline: as §7
[19] = test system: HeLa; assay: Induction of apoptosis in human HeLa cells pretreated with 10 uM pifithrin-alpha for 1 hr at 100 uM after 24 hrs by TUNEL assay; outline: as §7
[20] = test system: HeLa; assay: Cell cycle arrest in human HeLa cells pretreated with 10 mM glutathione ethyl ester for 1 hr assessed as G1 phase accumulation at 100 uM after 24 hrs by FACS; outline: as §1
[21] = test system: HeLa; assay: Cell cycle arrest in human HeLa cells pretreated with 10 mM glutathione ethyl ester for 1 hr assessed as G2/M phase accumulation at 100 uM after 24 hrs by FACS; outline: as §1
[22] = test system: HeLa; assay: Cell cycle arrest in human HeLa cells pretreated with 5 uM cyclosporin A for 1 hr assessed as G2/M phase accumulation at 100 uM after 24 hrs by FACS; outline: as §1

`CCCCCCCCCCCCC/C=C(/C(=O)OC)[C@@H](O)C(C)=O` [SECOKOTOMOLIDE A] showed an Activity [1] of 12.3%, an Activity [2] of 55.2% and an Activity [3] of 18.1%. The Activity [4] was 50.8%, the Activity [5] was 65.2% and the “fold change (FC)” value [6] was 3.4. The “fold change (FC)” value [7] was 2.9, the “fold change (FC)” value [8] was 2.1 and the “fold change (FC)” value [9] was 2.1. It also gave an Activity [10] of 92%, an Activity [11] of 2.2% and an Activity [12] of 75.1%. The “fold change (FC)” value [13] was 9.9, the “fold change (FC)” value [14] was 1.7 and the Activity [15] was 0.5%. It also gave an Activity [16] of 72.3%, an Activity [17] of 39% and an Activity [18] of 54.5%. For the same compound, the Activity [19] was 57.3%, the Activity [20] was 80% and the Activity [21] was 11.6%. It also gave an Activity [22] of 38.2%.
